Source: PubChem
This is a sample that favours compounds with a hit; in the whole collection about 1.5% have one here.
PLK1 PBD inh: Plk1 (human) PBD binding inhibition | Plk1 PBD phosphopeptide binding, fluorescence polarization | AID 693 | P53350 | hit rate 0.13% among 97,000 | inhibition, %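 (tested at about 20 µM)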; in the data active means inhibition above about 34%, passing the limit was not always enough
HEK293 NFkB inh: lowers PMA/ionomycin-induced NF-kB signal in HEK293 cells | HEK-293 NF-kB luciferase reporter, luminescence | inhibition, % at 3 µM | hit rate 0.21% among 62,000;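 active means inhibition above the mean of all tested compounds plus 3 SD, cut at about 40% in these data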;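 further: 0% = stimulated DMSO wells and 100% = 10 µM reference inhibitor 5653914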
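Timing: 1 h pretreatment, 16 h stimulation, 37 °C; system: HEK-293 cells with stable firefly luciferase reporter driven by four HIV NF-kB elements; doses: 3 µM once, 0.30% DMSO; measured by: luciferase luminescence; control set: DMSO and 10 µM reference inhibitor; repeats: single test; reagent: PMA plus ionomycin mix as NF-kB-activating stimulus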
Pyk2 oligo antag: blocks oligomerization of human Pyk2 in cells | Q14289 | Q293 cells, Pyk2 FERM NanoBiT luminescence; hits give low values | z-score (the deposit names both 25 µM and 10 µM) | hit rate 0.83% among 99,000;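 active means Z-score of -3 or lower, scaled per plate to the spread of control and sample wells; inactive means z-score above -3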;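 further: negative z-score means lost luminescence so less FERM oligomerization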
Target sequence (Q14289 whole entry, looked up): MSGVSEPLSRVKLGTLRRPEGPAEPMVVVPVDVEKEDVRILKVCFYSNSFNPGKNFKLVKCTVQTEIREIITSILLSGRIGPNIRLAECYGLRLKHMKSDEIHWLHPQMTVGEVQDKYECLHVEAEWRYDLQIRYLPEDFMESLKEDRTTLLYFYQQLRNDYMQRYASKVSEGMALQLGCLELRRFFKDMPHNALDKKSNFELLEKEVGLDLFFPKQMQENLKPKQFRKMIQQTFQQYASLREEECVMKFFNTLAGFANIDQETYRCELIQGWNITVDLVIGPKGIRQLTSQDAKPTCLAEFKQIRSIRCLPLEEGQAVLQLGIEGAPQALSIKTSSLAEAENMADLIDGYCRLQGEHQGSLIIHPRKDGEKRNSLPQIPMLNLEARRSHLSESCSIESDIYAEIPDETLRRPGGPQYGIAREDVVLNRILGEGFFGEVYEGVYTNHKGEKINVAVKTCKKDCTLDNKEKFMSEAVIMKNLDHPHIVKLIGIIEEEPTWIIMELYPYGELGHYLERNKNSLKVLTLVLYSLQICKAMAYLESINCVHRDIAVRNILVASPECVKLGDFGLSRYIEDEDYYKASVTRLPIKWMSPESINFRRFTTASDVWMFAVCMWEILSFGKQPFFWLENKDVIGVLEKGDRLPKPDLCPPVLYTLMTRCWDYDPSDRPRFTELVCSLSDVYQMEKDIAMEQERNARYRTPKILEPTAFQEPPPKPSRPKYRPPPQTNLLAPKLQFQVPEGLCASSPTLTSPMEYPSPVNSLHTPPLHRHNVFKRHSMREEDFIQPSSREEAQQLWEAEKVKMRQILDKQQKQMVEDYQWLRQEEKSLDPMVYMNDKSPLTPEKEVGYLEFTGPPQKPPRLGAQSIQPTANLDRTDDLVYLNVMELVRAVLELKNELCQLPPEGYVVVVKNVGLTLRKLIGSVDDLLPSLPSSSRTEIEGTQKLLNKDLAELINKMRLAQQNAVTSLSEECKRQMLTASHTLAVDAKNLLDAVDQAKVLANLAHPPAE
HePTP inhibitor: blocks human HePTP tyrosine phosphatase; P35236; hit rate 0.64% among 110,000; AID 521; recombinant HePTP phosphatase activity, OD absorbance; inhibition, % at 20 µM; in the data active means inhibition above about 50%;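 further: plate controls were vehicle for no effect and reference inhibitor for full effect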
AP complement: alternative pathway complement inhibition, orthogonal assay; Human serum alternative complement pathway, LPS-coated ELISA, C3 deposition; tested in compound mixtures; inhibition, % at 5 µM; hit rate 0.08% among 62,000; AID 1235;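 active means inhibition above 30% in each of the two pooled mixtures holding the compound, so the lower value exceeds 30%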;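 further: 0% = serum in Mg-EGTA without compound and 100% = EDTA serum blank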
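Test system: human serum complement alternative pathway, C3 deposition onto LPS / Medium: Mg2+-EGTA GVB++ buffer containing human serum at 1:15 dilution / Probe or stimulus: Plate-bound LPS / Times: 1 h at 37 °C / Signal: ELISA with HRP anti-human C3 antibody, TMB substrate, absorbance 450 nm / Measure: percent inhibition / Repeats: two pool placements per compound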
PLK1 inh: PLK1 (human) kinase inhibition. inhibition, % at 10 µM. recombinant PLK1 kinase, TR-FRET peptide phosphorylation. P53350. AID 619. hit rate 0.53% among 97,000;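 active means inhibition of 50% or more in the single-concentration screen; inactive means inhibition below 50%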;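 further: 0% = DMSO max control and 100% = H-89 dihydrochloride min control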
PLK1 inh conf: confirmation of human PLK1 kinase inhibitors; shares compounds with PLK1 inh; recombinant PLK1 kinase, TR-FRET peptide phosphorylation; inhibition, % at 10 µM; hit rate 20% among 210;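 active means inhibition at or above 50% in each of two repeat confirmation tests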;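 further: 0% = DMSO max control and 100% = H-89 kinase-blocked min control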
TR-FRET interf: Plk1 assay compound interference counter-screen hit. shares compounds with PLK1 inh. Plk1 TR-FRET assay interference, compound added post-reaction. inhibition (interference), % at 10 µM. 210 tested, under 10 active;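 active means both duplicate runs show 50% or greater inhibition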;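 further: 0% = DMSO max control and 100% = H-89 min control inhibited reaction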
Numbers without * were called inactive; / = not tested or not shown.

SMILES | PLK1 PBD inh | HEK293 NFkB inh | Pyk2 oligo antag | HePTP inhibitor | AP complement | PLK1 inh | others
Cc1onc(-c2ccccc2)c1C(=O)NC(C)C | -5.7 | -4.6 | / | -5.1 | -3.0 | 77.5* | PLK1 inh conf=-4.3;TR-FRET interf=-46.8
N/C(=N\OC(=O)c1ccccc1F)c1ccc(Cl)cc1 | / | / | / | -1.0 | / | /
COC(=O)CCC(=O)c1oc2ccc(Br)cc2c1N | 25.6 | 8.1 | 0.99 | / | / | -12.4
COC(=O)C1=C(N)Oc2cc(C)n(Cc3ccccc3)c(=O)c2C1c1ccccc1 (centres undefined) | 16.5 | / | -3.05* | / | / | -4.0
O=C(Nc1nc(-c2ccc3ccccc3c2)cs1)c1ccc(Cl)s1 | / | / | / | -2.6 | / | /
COc1ccc(Oc2nc(C)cc(C)c2C#N)cc1 | -2.3 | 9.3 | 0.27 | 4.1 | 4.0 | -9.4
Cc1cccc(NC(=O)CCN2C(=O)C3C4C=CC(C4)C3C2=O)c1 (centres undefined) | -3.4 | / | -0.3 | / | / | -5.2
O=C(Cn1c(CN2CCCCC2)nc2ccccc2c1=O)Nc1ccccc1 | / | 1.6 | -0.48 | 3.9 | 35.6* | /
COc1cc(N)c(Cl)cc1NC(=O)c1ccc(Cl)cc1 | / | / | / | -2.9 | / | /
CCOC(=O)c1cnn(-c2cc(C(C)(C)C)nc3c(-c4ccccc4)c(C)nn23)c1N | -13.6 | / | 1.5 | / | / | -9.3
Cc1cc2c(C)cc(=O)oc2c2c1NCCC2 | -15.5 | 27.4 | 0.09 | -1.3 | 15.0 | -19.1
COC(=O)c1ccc(CSc2nnc(-c3c[nH]c4ccccc34)n2C)o1 | 4.5 | -4.6 | / | 4.3 | 30.2 | 71.1* | PLK1 inh conf=-12.7;TR-FRET interf=-55.4
COC(=O)Cn1cnc(=O)c(C#N)c1C | / | / | / | 7.4 | / | /
CC(C)(C)Cc1ccc(C2C(=O)c3ccccc3C2=O)cc1 | / | / | / | 7.7 | / | /
CC(CNCc1ccc2c(c1)OCO2)NCc1ccc2c(c1)OCO2 (centres undefined) | -2.3 | 0.1 | / | 10.3 | 13.0 | 73.9* | PLK1 inh conf=-13.0;TR-FRET interf=-50.1
O=C1OC(c2ccc(Cl)cc2)=C/C1=C/c1ccc(-c2ccccc2[N+](=O)[O-])o1 | / | / | / | 3.0 | / | /
CN1C(=O)/C(=C2\SC(=Nc3ccc(F)cc3)NC2=O)c2ccccc21 | / | / | / | 28.1 | / | /
COc1ccc(Br)cc1/C=N/NC(=O)C(=O)NC1CCCCC1 | / | / | / | -5.7 | / | /
CCOc1cc(/C=C2/C(=O)NN(c3ccc(I)cc3)C2=O)ccc1O | / | / | / | 89.9* | / | /
O=C(N/N=C\c1cccc2ccccc12)C1CC(=O)N(c2ccc(F)cc2)C1 (centres undefined) | / | / | / | 1.5 | / | /
Cc1ccccc1NC(=O)c1ccc(S(=O)(=O)N(C)C)cc1 | -1.9 | 9.2 | / | -0.6 | 14.7 | 72.3* | PLK1 inh conf=-11.8;TR-FRET interf=-58.9
CC(=O)c1ccc2c(c1)C1C=CCC1C(c1ccc([N+](=O)[O-])cc1)N2 (centres undefined) | / | / | / | 10.2 | / | /
COc1ccc2oc(C(=O)CCC(=O)O)c(N)c2c1 | 12.1 | 10.0 | / | 4.4 | 7.4 | 63.0*
O=C(Nc1ncc(Cc2cccc3ccccc23)s1)c1ccc(Cl)cc1 | / | / | / | -14.2 | / | /
O=P(O)(O)CP(=O)(c1ccccc1)c1ccccc1 | / | / | / | 4.5 | / | /
SMILES | PLK1 PBD inh | HEK293 NFkB inh | Pyk2 oligo antag | HePTP inhibitor | AP complement | PLK1 inh | others
COc1ccc(-n2ncc(S(=O)(=O)c3ccccc3)c2-c2ccc(Cl)cc2)cc1 | 3.0 | / | -3.27* | / | / | -10.1
Cc1c(-c2ccc(F)cc2)[n+](=O)c2c(n1[O-])CCC2 | / | / | / | 104.2* | / | /
O=C(O)c1ccc2c(c1)[C@@H]1C=CC[C@@H]1[C@H](c1ccccn1)N2 | -6.9 | 17.2 | 0.84 | 31.6 | 5.5 | 71.9* | PLK1 inh conf=59.4*;TR-FRET interf=46.1
CCCCNCc1cc(Br)c(OCC(=O)N2CCOCC2)c(OC)c1 | 18.6 | / | -0.02 | / | / | 125.5* | PLK1 inh conf=-6.4;TR-FRET interf=-49.3
O=C(CSc1nnnn1C1CC2CCC1C2)Nc1ccnc2ccccc12 (centres undefined) | / | 57.8* | -0.04 | -2.9 | 11.5 | /
CCOc1cc(CNc2ccc(N(C)C)cc2)cc(Br)c1OCC(=O)NC(C)(C)C | -6.5 | / | 0.36 | / | / | -7.0
CCSc1nnc(NC(=O)CSc2nnc(-c3c[nH]c4ccccc34)n2C)s1 | 23.7 | 4.9 | / | 8.4 | -7.1 | 76.5* | PLK1 inh conf=-3.4;TR-FRET interf=-46.4
NC1(N)OC(CN2C(=O)c3ccccc3C2=O)CS1 (centres undefined) | 16.5 | 11.3 | 0.67 | -0.9 | -3.2 | 116.4* | PLK1 inh conf=-10.4;TR-FRET interf=-58.2
COc1cc(NC(=O)C2CCCN2S(=O)(=O)c2ccc3c(c2)CCC(=O)N3)cc(OC)c1 (centres undefined) | -6.5 | 1.2 | / | 2.1 | 9.7 | -11.2
N#CCC(=O)Nc1sc2c(c1C(N)=O)CCCC2 | -19.0 | -3.7 | / | -11.4 | 18.9 | 70.2* | PLK1 inh conf=-3.8;TR-FRET interf=-53.7
O=c1oc2ccccc2n1CCn1c2ccccc2c2nc3ccccc3nc21 | 6.8 | 14.1 | -3.11* | 1.2 | -0.6 | -8.1
O=C(Nc1cc(C(=O)Nc2ccc(Cl)cc2)cc(C(=O)Nc2ccc(Cl)cc2)c1)c1ccc([N+](=O)[O-])cc1 | / | / | / | 3.3 | / | /
c1ccc(-n2cnc3cc(NCc4ccncc4)ccc32)cc1 | 13.0 | 9.1 | -3.38* | 10.5 | -0.9 | -11.2
COc1cccc(-c2nnc(SCC(=O)Nc3ccc(S(N)(=O)=O)cc3)n2C)c1 | -30.0 | 8.1 | -0.78 | 2.6 | 10.0 | 110.0* | PLK1 inh conf=-7.9;TR-FRET interf=-53.7
CCOC(=O)c1ccc(-n2c(-c3ccccc3)nc3ccccc3c2=O)cc1 | / | / | / | 97.9* | / | /
O=C1NC(=S)N(c2cccc(Br)c2)C(=O)/C1=C/c1ccc(-c2cccc([N+](=O)[O-])c2)o1 | / | / | / | 25.2 | / | /
Cc1cc(C(C#N)c2cccc(Cl)c2)n2ncnc2n1 (centres undefined) | 25.6 | / | -2.19 | / | / | 71.0* | PLK1 inh conf=62.9*;TR-FRET interf=-55.3
O=C(CSc1nc2ncc(Br)cc2[nH]1)Nc1ccc2c(c1)OCO2 | 12.0 | 3.6 | -0.35 | 4.7 | -13.5 | 70.3* | PLK1 inh conf=23.1;TR-FRET interf=-49.2
Cc1ccc(Nc2nc3nonc3nc2N)c(C)c1 | / | / | / | 7.6 | / | /
CCOC(=O)C(C(C)=O)c1c(Br)c(O)c(O)c2c(C(=O)c3ccc(C)cc3)coc12 (centres undefined) | -18.4 | 47.2* | -2.64 | 10.3 | -1.7 | -6.8
O=c1[nH]c(=O)n(Cc2ccco2)c2c1C(C(F)(F)F)(C(F)(F)F)N=C(CCc1ccccc1)N2 | -20.1 | / | -4* | / | / | 0.5
CC(=O)Nc1ccc(S(=O)(=O)N2CCN(c3cc(C)nc4ccccc34)CC2)cc1 | 19.3 | 7.3 | -0.18 | 1.5 | 2.5 | -11.8
COc1ccc(C(=O)Nc2ccc(Cl)c(-c3nc4ccccc4s3)c2)cc1[N+](=O)[O-] | / | / | / | 65.0* | / | /
